Measurements pooled from the literature.
Each line is one published result; the experiments were not run side by side.
Target: Dual specificity tyrosine-phosphorylation-regulated kinase 1A (DYRK1A, Homo sapiens, UniProt Q13627)

Structure (SMILES) | test | conditions | quantity | value
O=C(N1CCS(=O)(=O)CC1)N1C[C@H](c2ccc(OC(F)(F)F)cc2)C[C@H](c2nc(C3CC3)no2)C1 | cell-free assay, competition with immobilised ligand | 1 µM | remaining binding | 100%
O=C(O)c1ccc2c(c1)nc(NCCc1cccc(F)c1)c1ncncc12 | enzyme activity, inhibitor, radiometric | 1 µM | remaining activity | 18%
CN([C@@H]1CCc2c(CC(=O)O)c3cc(S(C)(=O)=O)ccc3n2C1)S(=O)(=O)c1ccc(F)cc1 | cell-free assay, competition with immobilised ligand | 1 µM | remaining binding | 81%
CN(C)C1CCN(CC#Cc2nn(C3CCCC3)c3nc(NCc4ccccc4)ncc23)C1 (stereo not drawn) | enzyme activity, inhibitor, FRET | 10 µM | inhibition | 2%
CCCS(=O)(=O)Nc1ccc(F)c(C(=O)c2c[nH]c3ncc(-c4ccc(Cl)cc4)cc23)c1F | enzyme activity, inhibitor | 1 µM | inhibition | < 10%
Cn1c2c(c3ccc(Cl)c(Cl)c31)C(C#N)C(C)(C)NC2=O (stereo not drawn) | thermal stability, DSF | 10 µM | ΔTm | 3.2 °C
O=C(O)c1ccc2c(c1)nc(Nc1ccccc1)c1ccncc12 | enzyme activity, inhibitor, radiometric | 1 µM | remaining activity | 6%
O=C(O)c1cc(-c2ccc(C3CCNCC3)cc2)c2ccc(-c3ccc(C(F)(F)F)cc3)cc2c1 | cell-free assay, competition with immobilised ligand | 1 µM | remaining binding | 100%
O=C1NC(=O)c2cc(Nc3ccc(F)cc3)c(Nc3ccc(F)cc3)cc21 | cell-free assay | 0.5 µM | remaining signal | 95.6%
Cn1c2c(Cl)c(Cl)ccc2c2cc[nH]c(=O)c21 | thermal stability, DSF | 10 µM | ΔTm | 2.6 °C
O=C(O)c1ccc2c(c1)nc(Nc1ccc(F)c(Cl)c1)c1ncncc12 | enzyme activity, inhibitor, radiometric | 1 µM | remaining activity | 1%
Cc1cc(-n2nc(Cc3cc(F)cc(C(F)(F)F)c3)nc2C)ccc1C(N)=O | cell-free assay, competition with immobilised ligand | 1 µM | remaining binding | 92%
Cn1c2c(c3ccc(Cl)c(Cl)c31)C(C#N)C1(CCNCC1)NC2=O (racemic) | thermal stability, DSF | 10 µM | ΔTm | 2.5 °C
N#Cc1cccc(Nc2nc3cc(C(=O)O)ccc3c3cnccc23)c1 | enzyme activity, inhibitor, radiometric | 1 µM | remaining activity | -1%
O=S(=O)(NC1CCC(c2cc(F)ccc2F)(S(=O)(=O)c2ccc(Cl)cc2)CC1)C(F)(F)F (stereo not drawn) | cell-free assay, competition with immobilised ligand | 1 µM | remaining binding | 78%
CS(=O)(=O)CCNCc1ccc(-c2ccc3ncnc(Nc4ccc(OCc5cccc(F)c5)c(Cl)c4)c3c2)o1 | cell-free assay | 0.5 µM | remaining signal | 101%
Cc1cc(NC(=O)c2cccc3cc(-c4cccc5[nH]nc(N)c45)ccc23)ccc1F | enzyme activity, inhibitor | 0.1 µM | activity vs control | 110%
Cc1c(NC(=O)c2cc(C(N)=O)nc3cc(F)ccc23)c(C(F)(F)F)nn1Cc1ccc(C(C)(C)C)cc1 | cell-free assay, competition with immobilised ligand | 1 µM | remaining binding | 100%
CNc1cccc2cc(C(=O)Nc3ccc(C(=O)O)cc3)c(=O)[nH]c12 | enzyme activity, inhibitor | 10 µM | inhibition | 28%
O=C(O)c1ccc2c(c1)nc(Nc1ccccc1)c1ncncc12 | enzyme activity, inhibitor, radiometric | 1 µM | remaining activity | 3%
COc1ccc2c(O[C@@H]3C[C@H]4C(=O)N[C@]5(C(=O)O)CC5/C=C\CCCCC[C@H](NC(=O)OC5CCCC5)C(=O)N4C3)cc(-c3csc(NC(=O)C(C)C)n3)nc2c1C (stereo partly drawn) | cell-free assay, competition with immobilised ligand | 1 µM | remaining binding | 79%
O=C(O)c1ccc2c(c1)nc(NCCc1cccc(Cl)c1)c1ncncc12 | enzyme activity, inhibitor, radiometric | 1 µM | remaining activity | 44%
C[C@@H]1CN(c2cc(-c3nn(C)c4ccc(OC5(C)CC5)cc34)ncn2)C[C@H](C)O1 | cell-free assay, competition with immobilised ligand | 1 µM | remaining binding | 81%
Nc1ncnc2occ(-c3ccc(NC(=O)Nc4cc(C(F)(F)F)ccc4F)cc3)c12 | cell-free assay | 20 µM | remaining signal | 58%
O=C1Nc2ccc(Cl)cc2C1=Cc1cc(Cl)c(O)c(Cl)c1 | cell-free assay | 0.5 µM | remaining signal | 95.6%
O=C(O)c1ccc2c(c1)nc(Nc1ccc(Cl)cc1)c1ccncc12 | enzyme activity, inhibitor, radiometric | 1 µM | remaining activity | 2%
Cn1cnc(Br)c1C1=CN(c2ncnc3[nH]cnc23)CCS1 | enzyme activity, inhibitor, radiometric | 2 µM | inhibition | 99.2%
COc1cc(Nc2c(C#N)cnc3cc(OCCCN4CCN(C)CC4)c(OC)cc23)c(Cl)cc1Cl | cell-free assay | 0.5 µM | remaining signal | 99.4%
CCC1(CC)NC(=O)c2c(c3ccc(Cl)c(Cl)c3n2C)C1C#N (stereo not drawn) | thermal stability, DSF | 10 µM | ΔTm | 0.7 °C
COc1cc2ncnc(Nc3ccc(Oc4ccccc4)c(C)c3C)c2cc1OC | enzyme activity, inhibitor | 1 µM | inhibition | 1%
